Data set [1] is described as follows: Lipophilicity, log D of the compound by octanol/buffer shake flask method. The class given is physicochemical.
Data set [2] can be described thus: AUC in Sprague-Dawley rat at 30 mg/kg, po. The class given is ADME, organism-based. Details: dose 30 mg/kg, route oral. The settings on record: plasma. The essentials:
(§1)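 Male Sprague-Dawley rats, about 11 weeks old (300−400 g), singly housed with chow and water ad libitum. […] Urine was collected overnight predose and at 0−2, 2−4 and 4−7 h postdose for Na+ and K+, normalised to creatinine. Plasma drug was measured by LC-MS.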

Data set [3] can be described thus: AUC in rat at 5 mg/kg, po. The settings on record: plasma. Details: dose 5 mg/kg, route oral. The class given is ADME, organism-based. In short, it runs like this:
(§2)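 Rat pharmacokinetics after a single IV dose of 1 mg/kg and an oral dose of 5 mg/kg. Reported parameters are AUC, t1/2, clearance, Vss and oral bioavailability.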

Data set [4] in a line: Volume of distribution at steady state in rat at 1 mg/kg, iv. The class given is ADME, organism-based. The note with it: in vivo, read-out: Vdss. Details: dose 1 mg/kg, route intravenous. The essentials:
as §2

Data set [5] can be described thus: Clearance in rat at 1 mg/kg, iv. The class given is ADME, organism-based. Details: dose 1 mg/kg, route intravenous. The note with it: in vivo. The essentials:
as §2

A short description of data set [6]: Oral bioavailability in rat at 5 mg/kg. The class given is ADME, organism-based. The settings on record: in vivo. The essentials: as §2
The nature of data set [7]: Intrinsic clearance in human liver microsomes. The class given is ADME. The note with it: read-out: CLH. A general note: Microsomes from liver hold many membrane-bound enzymes, among them those of drug oxidation.
Data set [8] in a line: AUC in Sprague-Dawley rat at 3 mg/kg, po. The class given is ADME, organism-based. Details: dose 3 mg/kg, route oral. The settings on record: plasma. The essentials:
as §1

A short description of data set [9]: Half life in rat at 1 mg/kg, iv. The settings on record: in vivo. Details: dose 1 mg/kg, route intravenous. The class given is ADME, organism-based. In short, it runs like this: as §2
Data set [10] in a line: AUC in rat at 1 mg/kg, iv. The class given is ADME, organism-based. Details: dose 1 mg/kg, route intravenous. The note with it: plasma. The essentials: as §2
Data set [11] is described as follows: AUC in Sprague-Dawley rat at 10 mg/kg, po. The class given is ADME, organism-based. Details: dose 10 mg/kg, route oral. The settings on record: plasma. The essentials: as §1

What is called logD is lipophilicity at a set pH, counting ionised and neutral species. In turn, `CCOc1nc(C2=NN(c3ccc(C#N)c(C)c3)[C@@H](C3CCCC3)C2)ccc1C(=O)O` gave a logD in data set [1] of 3.

The compound `CNC(=O)c1ccc(C2=NN(c3ccc(C#N)c(C)n3)[C@@H](C3CCCC3)C2)nc1OC` returned a logD in data set [1] of 3.2.

As for `COc1nc(C2=NN(c3ccc(C#N)c(C)c3)[C@@H](C3CCCC3)C2)ccc1C(=O)Nc1nnn[nH]1`, the logD in data set [1] came out at 3.2.

With `COc1nc(C2=NN(c3ccc(C#N)c(Cl)c3)[C@@H](C3CCCC3)C2)ccc1C(=O)O`, in data set [1], the logD came to 2.3.

In data set [1], `CNC(=O)c1ccc(C2=NN(c3ccc(C#N)c(C)c3)[C@@H](C3CCCC3)C2)nc1OC` yielded a logD of 4.4.

In data set [1], `COc1cc(C2=NN(c3ccc(C#N)c(C)n3)[C@@H](C3CCCC3)C2)ccc1C(=O)O` returned a logD of 1.7.

As a reminder, the AUC is the area under the concentration-time curve, a measure of exposure. A high value points to high exposure. As usually defined, the clearance is the rate of elimination divided by the concentration. What is called bioavailability is the share of a dose that reaches the circulation, judged against a reference dose that is usually intravenous. Low values mean poor availability, high ones good availability. Broadly, the half-life is how long it takes for the measured level to halve. With `COc1nc(C2=NN(c3ccc(C#N)c(C)c3)[C@@H](C3CCCC3)C2)ccc1C(=O)O`, the AUC in data set [2] is 33600 ng·h/mL; in data set [3], 1320 ng·h/mL; in data set [8], 1170 ng·h/mL; in [10], 494 ng·h/mL; in [11], 9240 ng·h/mL. In data set [4], the Vd worked out at 3.1 L/kg. Moreover, the clearance in data set [5] is 33 mL/min/kg. Further, the bioavailability in [6] is 54%. Further, the microsomal CLint in [7] was < 14 µL/min/mg. The same compound had a half-life in data set [9] of 2.3 h. Further, the logD in [1] was 2.2.

Turning to `CCOc1cc(C2=NN(c3ccc(C#N)c(C)c3)[C@@H](C3CCCC3)C2)ccc1C(=O)O`, the logD in data set [1] was determined as 2.7.

`COc1nc(C2=NN(c3ccc(C#N)c(C)n3)[C@@H](C(C)C)C2)ccc1C(=O)O` gave a log distribution coefficient (logD) in [1] of 1.6.

For `COc1nc(C2=NN(c3ccc(C#N)c(C)n3)[C@@H](C3CCCC3)C2)ccc1C(=O)NS(C)(=O)=O`, in [1], the logD is 1.9.

In turn, `COc1cc(C2=NN(c3ccc(C#N)c(Cl)c3)[C@@H](C3CCCC3)C2)ccc1C(=O)O` came in with a logD in data set [1] of 2.1.

For the compound `COc1nc(C2=NN(c3ccc(C#N)c(C)c3)[C@@H](C3CCCC3)C2)ccc1C(=O)NS(C)(=O)=O`, in data set [7], the microsomal CLint amounted to 175 µL/min/mg. This compound also registered a logD in data set [1] of 2.3.

As for `COc1nc(C2=NN(c3ccc(C#N)c(C)c3)[C@@H](C3CCCC3)C2)ccc1C(N)=O`, the logD in data set [1] is 3.8.

Compound `COc1nc(C2=NN(c3ccc(C#N)c(C)n3)[C@@H](C3CCCC3)C2)ccc1C(=O)N(C)C` displayed a logD in [1] of 4.1.

In turn, `N#Cc1ccc(N2N=C3c4ccc(C(=O)O)cc4CC[C@@H]3[C@@H]2C2CCCC2)cc1Cl` [PF-03882845] had a log distribution coefficient (logD) in data set [1] of 3.5.

Regarding `COc1nc(C2=NN(c3ccc(C#N)c(C)n3)[C@@H](C3CCCC3)C2)ccc1C(N)=O`, the logD in [1] turned out to be 3.4.

For `CCOc1cc(C2=NN(c3ccc(C#N)c(Cl)c3)[C@@H](C3CCCC3)C2)ccc1C(=O)O`, the logD in [1] came to 2.6.

Consider `COc1nc(C2=NN(c3ccc(C#N)c(C)n3)[C@@H](C3CCCC3)C2)ccc1C(=O)O`, for which the log distribution coefficient (logD) in data set [1] came to 2.

Consider `COc1nc(C2=NN(c3ccc(C#N)c(C)c3)[C@@H](C3CCCC3)C2)ccc1C(=O)N(C)C`, for which the logD in data set [1] was 3.5.

`COc1cc(C2=NN(c3ccc(C#N)c(C)c3)[C@@H](C3CCCC3)C2)ccc1C(=O)O` yielded a logD in data set [1] of 2.2.

Compound `COc1nc(C2=NN(c3ccc(C#N)c(C)c3)[C@H](C3CCCC3)C2)ccc1C(=O)O` had a logD in [1] of 2.2.

With `Cc1nc(N2N=C(c3ccc(C(=O)O)cc3)C[C@@H]2C2CCCC2)ccc1C#N`, the logD in data set [1] was 2.6.

Values taken from ChEMBL document CHEMBL3259597 (J Med Chem, 2014).
